Data as given in ChEMBL document CHEMBL1145957 (J Med Chem, 2003).

Tests used:
Trypanosoma cruzi [1] = assay: Percent inhibition in vitro against intracellular form of Trypanosoma cruzi at 10 uM concentration; assay type: functional
Method in brief: (§1)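 T. cruzi Y strain (MHOM/BR/OO/Y) trypomastigotes, grown in L6 myoblast cultures, infect mouse peritoneal macrophages in medium with drug from 90 to 3 μM. Incubation 72 h at 37 °C. Activity read as percent of infected macrophages in treated cultures.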

Trypanosoma cruzi [2] = assay: Percent inhibition in vitro against intracellular form of Trypanosoma cruzi at 3 uM concentration; assay type: functional; method in brief: as §1
Trypanosoma cruzi [3] = assay: Percent inhibition in vitro against intracellular form of Trypanosoma cruzi at 30 uM concentration; assay type: functional; method in brief: as §1
Trypanosoma cruzi [4] = assay: Percent inhibition in vitro against intracellular form of Trypanosoma cruzi at 90 uM concentration; assay type: functional; method in brief: as §1
Trypanosoma cruzi [5] = assay: Effective dose against Trypanosoma cruzi; assay type: functional
Leishmania infantum [6] = assay: In vitro percent inhibition against mouse peritoneal macrophages infected with Leishmania infantum at 12.5 uM concentration; assay type: functional
Method in brief: (§2)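 Primary mouse peritoneal macrophages seeded at 30 000 cells/well. After 24 h, spleen-derived L. infantum (MOHM/MA BE/67) amastigotes added at a 10:1 infection ratio with 2-fold drug dilutions. Incubated 5 days at 37 °C, 5% CO2; uninfected cultures treated in parallel. Total parasite load or infected-macrophage count scored microscopically on Wright-stained slides, versus untreated controls.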

Leishmania infantum [7] = assay: In vitro percent inhibition against mouse peritoneal macrophages infected with Leishmania infantum at 25 uM concentration; assay type: functional; method in brief: as §2
Leishmania infantum [8] = assay: In vitro percent inhibition against mouse peritoneal macrophages infected with Leishmania infantum at 6.2 uM concentration; assay type: functional; method in brief: as §2
Trypanosoma cruzi [9] = assay: In vitro percent inhibition against mouse peritoneal macrophages infected with Trypanosoma cruzi at 12.5 uM concentration; assay type: functional
Method in brief: (§3)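 Mouse peritoneal macrophages seeded at 30 000 cells/well. After 24 h, about 100 000 T. cruzi Tulahen CL2 trypomastigotes per well added with 2-fold drug dilutions. Incubated 4 days at 37 °C, 5% CO2; uninfected cultures treated alike. Reduction of total parasite load (free trypomastigotes plus intracellular amastigotes) versus untreated controls scored microscopically.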

Trypanosoma cruzi [10] = assay: In vitro percent inhibition against mouse peritoneal macrophages infected with Trypanosoma cruzi at 25 uM concentration; assay type: functional; method in brief: as §3
Trypanosoma cruzi [11] = assay: In vitro percent inhibition against mouse peritoneal macrophages infected with Trypanosoma cruzi at 6.2 uM concentration; assay type: functional; method in brief: as §3
Trypanosoma cruzi [12] = assay: In vitro percent inhibition against mouse peritoneal macrophages infected with Trypanosoma cruzi at 3.1 uM concentration; assay type: functional; method in brief: as §3
Leishmania infantum [13] = assay: In vitro percent inhibition against mouse peritoneal macrophages infected with Leishmania infantum at 3.1 uM concentration; assay type: functional; method in brief: as §2
[14] = tested on: Homo sapiens (MRC-5 cells); assay: Concentration that cause cytotoxicity at 25 uM concentration
[15] = tested on: Homo sapiens (MRC-5 cells); assay: Concentration that cause cytotoxicity at 3.1 uM concentration
[16] = tested on: Homo sapiens (MRC-5 cells); assay: Concentration that cause cytotoxicity at 6.2 uM concentration
[17] = tested on: Homo sapiens (MRC-5 cells); assay: Concentration that cause cytotoxicity at 12.5 uM concentration
Leishmania donovani = assay: Percent inhibition in vitro against intracellular form of Leishmania donovani at 90 uM concentration; assay type: functional
Method in brief: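 Hamster-spleen-derived L. donovani (MHOM/ET/67/L82) amastigotes infect mouse peritoneal macrophages in chamber slides. Infected cells kept with drug across 90–3 μM in quadruplicate for 7 days at 37 °C. Activity taken as percentage of macrophages cleared of amastigotes; sodium stibogluconate served as positive control.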

Trypanosoma brucei [18] = assay: Effective concentration in vitro against the bloodstream trypomastigote form of Trypanosoma brucei; assay type: functional, organism-based
Method in brief: (§4)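 T. brucei brucei AnTat 1.9 bloodstream forms kept cell-free at 10⁵ trypanosomes/mL. Drug added in 10-fold dilutions, 50 to 0.01 μM final, 16 replicates per dilution and control. Incubated 48 h at 37 °C, 5% CO2.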

Trypanosoma brucei [19] = assay: Minimum effective concentration in vitro against the bloodstream trypomastigote form of Trypanosoma brucei; assay type: functional; settings: read-out: MEC; method in brief: as §4
Leishmania infantum [20] = assay: In vitro percent inhibition against mouse peritoneal macrophages infected with Leishmania infantum at 25 uM concentration; Toxic for macrophage; assay type: functional, organism-based; method in brief: as §2
Trypanosoma cruzi [21] = assay: In vitro percent inhibition against mouse peritoneal macrophages infected with Trypanosoma cruzi at 25 uM concentration; Toxic for macrophage; assay type: functional, organism-based; method in brief: as §3
[22] = tested on: Homo sapiens (MRC-5 cells); assay: Concentration that cause cytotoxicity at 1.5 uM concentration
[23] = tested on: Homo sapiens (MRC-5 cells); assay: Concentration that cause cytotoxicity at 25 uM concentration in human MRC-5 cells
[24] = tested on: Homo sapiens (MRC-5 cells); assay: Concentration that cause cytotoxicity at 3.1 uM concentration in human MRC-5 cells
[25] = tested on: Homo sapiens (MRC-5 cells); assay: Concentration that cause cytotoxicity at 6.2 uM concentration in human MRC-5 cells
[26] = tested on: Homo sapiens (MRC-5 cells); assay: Concentration that cause cytotoxicity at 12.5 uM concentration in human MRC-5 cells

With `Cn1c([N+](=O)[O-])cnc1/C=N/N=C(/N)S` the inhibition at 10 µM (Trypanosoma cruzi [1]) was 71%, the inhibition at 3 µM (Trypanosoma cruzi [2]) was 54% and the inhibition at 30 µM (Trypanosoma cruzi [3]) was 93%. The inhibition at 90 µM (Trypanosoma cruzi [4]) was 99% and the ED50 (Trypanosoma cruzi [5]) was 3.3 µM.

For `Cn1c([N+](=O)[O-])cnc1-c1nnc(NC(=O)CCCC(=O)NC2C(O)OC(CO)C(O)C2O)s1` (centres undefined), the inhibition at 12.5 µM (Leishmania infantum [6]) was 0%, the inhibition at 25 µM (Leishmania infantum [7]) was 0% and the inhibition at 6.2 µM (Leishmania infantum [8]) was 0%. The inhibition at 12.5 µM (Trypanosoma cruzi [9]) was 99%, the inhibition at 25 µM (Trypanosoma cruzi [10]) was 99% and the inhibition at 6.2 µM (Trypanosoma cruzi [11]) was 60%. The inhibition at 3.1 µM (Trypanosoma cruzi [12]) was 20% and the inhibition at 3.1 µM (Leishmania infantum [13]) was 0%.

Compound `N/C(S)=N/N=C/c1ccc([N+](=O)[O-])s1` has an inhibition at 25 µM (Leishmania infantum [7]) of 40%, an inhibition at 6.2 µM (Leishmania infantum [8]) of 0% and an inhibition at 25 µM (Trypanosoma cruzi [10]) of 90%. The inhibition at 6.2 µM (Trypanosoma cruzi [11]) was 40%, the inhibition at 25 µM [14] was 0% and the inhibition at 3.1 µM [15] was 0%. For the same compound, the inhibition at 6.2 µM [16] was 0% and the inhibition at 12.5 µM [17] was 0%.

For `Cn1c(-c2nnc(N)s2)nc(N2CCCCC2)c1[N+](=O)[O-]`, the inhibition at 90 µM (Leishmania donovani) was 0%, the inhibition at 10 µM (Trypanosoma cruzi [1]) was 0% and the inhibition at 30 µM (Trypanosoma cruzi [3]) was 3%. The inhibition at 90 µM (Trypanosoma cruzi [4]) was 41%.

For `Cc1ccc(C(=O)Nc2ccc(S(=O)(=O)O)c3cc(S(=O)(=O)O)cc(S(=O)(=O)O)c23)cc1NC(=O)c1cccc(NC(=O)Nc2cccc(C(=O)Nc3cc(C(=O)Nc4ccc(S(=O)(=O)O)c5cc(S(=O)(=O)O)cc(S(=O)(=O)O)c45)ccc3C)c2)c1` [SURAMIN], the EC50 (Trypanosoma brucei [18]) was 0.02 µM and the minimal effective concentration (Trypanosoma brucei [19]) was 0.8 µM.

`Cc1nc(-c2nnc(N)s2)n(C)c1[N+](=O)[O-]` showed an EC50 (Trypanosoma brucei [18]) of over 41 µM and a minimal effective concentration (Trypanosoma brucei [19]) of over 41 µM.

`Cn1c([N+](=O)[O-])cnc1-c1nnc(NC(=O)C(F)(F)F)s1` gave a minimal effective concentration (Trypanosoma brucei [19]) of 31 µM.

For `Cn1c(-c2nnc(N)s2)nc(Br)c1[N+](=O)[O-]`, the EC50 (Trypanosoma brucei [18]) was 0.5 µM and the minimal effective concentration (Trypanosoma brucei [19]) was 3.3 µM.

With `CC(=O)Nc1nnc(-c2ncc([N+](=O)[O-])n2C)s1` the inhibition at 12.5 µM (Leishmania infantum [6]) was 40%, the inhibition at 25 µM (Leishmania infantum [7]) was 40% and the inhibition at 6.2 µM (Leishmania infantum [8]) was 0%. It also gave an EC50 (Trypanosoma brucei [18]) of 0.2 µM, a minimal effective concentration (Trypanosoma brucei [19]) of 1.6 µM and an inhibition at 12.5 µM (Trypanosoma cruzi [9]) of 99%. The inhibition at 25 µM (Trypanosoma cruzi [10]) was 99%, the inhibition at 6.2 µM (Trypanosoma cruzi [11]) was 99% and the inhibition at 3.1 µM (Trypanosoma cruzi [12]) was 99%. For the same compound, the inhibition at 3.1 µM (Leishmania infantum [13]) was 0%, the inhibition at 25 µM [14] was 0% and the inhibition at 6.2 µM [16] was 0%. For the same compound, the inhibition at 12.5 µM [17] was 0%.

`Cn1c(-c2nnc(N)s2)nc(C(F)(F)F)c1[N+](=O)[O-]` gave an EC50 (Trypanosoma brucei [18]) of 25 µM and a minimal effective concentration (Trypanosoma brucei [19]) of over 34 µM.

`Cn1c([N+](=O)[O-])cnc1S(C)(=O)=O` was tested, and the inhibition at 12.5 µM (Leishmania infantum [6]) was 0%, the inhibition (Leishmania infantum [20]) was “Toxic for macrophage” and the inhibition at 6.2 µM (Leishmania infantum [8]) was 0%. For the same compound, the EC50 (Trypanosoma brucei [18]) was 8 µM, the minimal effective concentration (Trypanosoma brucei [19]) was over 49 µM and the inhibition at 12.5 µM (Trypanosoma cruzi [9]) was 0%. The inhibition (Trypanosoma cruzi [21]) was “Toxic for macrophage”, the inhibition at 6.2 µM (Trypanosoma cruzi [11]) was 0% and the inhibition at 3.1 µM (Trypanosoma cruzi [12]) was 0%. It also gave an inhibition at 3.1 µM (Leishmania infantum [13]) of 0%, an inhibition at 25 µM [14] of 85% and an inhibition at 3.1 µM [15] of 28%. The inhibition at 1.5 µM [22] was 21% and the inhibition at 12.5 µM [17] was 29%.

For `Nc1nnc(-c2ccc([N+](=O)[O-])o2)o1`, the minimal effective concentration (Trypanosoma brucei [19]) was over 51 µM.

In the case of `NC(=O)N/N=C/c1ccc([N+](=O)[O-])o1` [NITROFURAZONE], the inhibition at 25 µM (Leishmania infantum [7]) is reported as 0%, the inhibition at 6.2 µM (Leishmania infantum [8]) is reported as 0% and the minimal effective concentration (Trypanosoma brucei [19]) is reported as 5 µM. It also gave an inhibition at 25 µM (Trypanosoma cruzi [10]) of 99%, an inhibition at 6.2 µM (Trypanosoma cruzi [11]) of 40% and an Inhibition [23] of 0%. For the same compound, the Inhibition [24] was 0%, the Inhibition [25] was 0% and the Inhibition [26] was 0%.

For `Cn1c(-c2nnc(N)s2)nc(Sc2ccccc2)c1[N+](=O)[O-]`, the inhibition at 12.5 µM (Leishmania infantum [6]) was 0%, the inhibition at 25 µM (Leishmania infantum [7]) was 0% and the inhibition at 6.2 µM (Leishmania infantum [8]) was 0%. The inhibition at 12.5 µM (Trypanosoma cruzi [9]) was 60%, the inhibition at 25 µM (Trypanosoma cruzi [10]) was 80% and the inhibition at 6.2 µM (Trypanosoma cruzi [11]) was 0%. The inhibition at 3.1 µM (Trypanosoma cruzi [12]) was 0%, the inhibition at 3.1 µM (Leishmania infantum [13]) was 0% and the inhibition at 25 µM [14] was 40%. The inhibition at 6.2 µM [16] was 0% and the inhibition at 12.5 µM [17] was 3%.

With `Nc1nnc(-c2ccc([N+](=O)[O-])o2)s1` the inhibition at 25 µM (Leishmania infantum [7]) was 40%, the inhibition at 6.2 µM (Leishmania infantum [8]) was 0% and the inhibition at 6.2 µM (Trypanosoma cruzi [11]) was 95%. The inhibition at 25 µM [14] was 4%, the inhibition at 3.1 µM [15] was 0% and the inhibition at 6.2 µM [16] was 0%. It also gave an inhibition at 12.5 µM [17] of 0%.
